This is an account of results in ChEMBL document CHEMBL1914352, “Design, synthesis, docking, and biological evaluation of novel diazide-containing isoxazole- and pyrazole-based histone deacetylase probes” (J Med Chem, 2011).

The target of assay [1] is T1, Matrix metalloproteinase-14 (Homo sapiens, UniProt P50281). Put plainly: Inhibition of MMP14.
The target of another assay is T2, Interstitial collagenase (Homo sapiens, UniProt P03956).
T2 sequence (P03956 whole entry): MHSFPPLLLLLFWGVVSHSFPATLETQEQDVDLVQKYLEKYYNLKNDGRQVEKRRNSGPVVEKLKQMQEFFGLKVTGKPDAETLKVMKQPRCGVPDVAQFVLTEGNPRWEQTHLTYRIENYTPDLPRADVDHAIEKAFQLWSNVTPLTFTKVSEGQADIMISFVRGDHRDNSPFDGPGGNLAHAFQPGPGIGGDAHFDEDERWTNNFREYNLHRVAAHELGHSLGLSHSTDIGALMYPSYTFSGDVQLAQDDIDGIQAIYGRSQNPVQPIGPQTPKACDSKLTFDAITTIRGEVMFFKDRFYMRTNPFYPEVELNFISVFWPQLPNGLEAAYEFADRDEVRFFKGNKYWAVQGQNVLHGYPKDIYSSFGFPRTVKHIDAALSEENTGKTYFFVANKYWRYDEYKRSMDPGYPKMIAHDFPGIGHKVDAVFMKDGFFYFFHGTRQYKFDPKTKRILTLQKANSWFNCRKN
Put plainly: Inhibition of MMP1.

The test system of assay [2] is HepG2. Description: Induction of apoptosis in human HepG2 cells assessed as hyperacetylation of p53 at 1 to 10 uM by Western blot analysis. In kind it is functional, cell-based. The gist of the method:
(§1)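 HepG2 cells are seeded at 2.7×10^5 cells/well in D7 medium (DMEM, 7% FBS), refed after 24 h, and after 1 h at 37 °C treated with DMSO or 1, 5 or 10 µM inhibitor. Lysis is in ice-cold 1% CHAPSO buffer (50 mM Hepes pH 7.4), 45 min at 4 °C. Immunoblots are probed for cleaved caspase 3 Asp175, acetyl-Lys373 p53, total p53 and GAPDH, detected by chemiluminescence, with band densitometry.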
In general terms: In western blotting, separated proteins are transferred to a membrane and probed.

For another assay, the target named is Stromelysin-1 (Homo sapiens, UniProt P08254). Put plainly: Inhibition of MMP3.
Assay [3] concerns HepG2. Put plainly: Induction of apoptosis in human HepG2 cells assessed as cleavage of caspase 3 at 1 to 10 uM after 24 hrs by Western blot analysis. In kind it is functional, cell-based. The method in brief:
as §1

Assay [4] addresses T1, Matrix metalloproteinase-14. Put plainly: Inhibition of MMP14 assessed as activity remaining at […].
The subject of a further assay is SH-SY5Y. Put plainly: Neuroprotective activity against LY294002-induced stress in retinoic acid differentiated human SH-SY5Y cells assessed as cell survival at 1 uM. Type of assay: functional, cell-based. The gist of the method: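 SH-SY5Y cells are differentiated for 7–8 days in 1% FBS medium with 10 µM retinoic acid, then seeded at 2×10^4 cells/well in 1% FBS medium with 5 µM RA. After 24 h they go into phenol-red-free 1% FBS/RA medium with DMSO or 0.5–50 µM inhibitor, without or with 100 µM LY294002, for 24 h. Readout: XTT viability as % survival vs vehicle, four replicates ± SD, one-way ANOVA with Dunnett.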

Assay [5] has as its target T3, Interstitial collagenase (Homo sapiens) (UniProt P03956).
T3 sequence (whole entry): T2 sequence (P03956 whole entry)
Put plainly: Inhibition of MMP1 assessed as activity remaining at […].

Assay [6] deals with Matrix metalloproteinase-9 (Homo sapiens, UniProt P14780). Description: Inhibition of MMP9 assessed as activity remaining at […].

Active and inactive are the calls of the source. The rule behind the calls is not given here.

Stromelysin-1, sequence (P08254 whole entry): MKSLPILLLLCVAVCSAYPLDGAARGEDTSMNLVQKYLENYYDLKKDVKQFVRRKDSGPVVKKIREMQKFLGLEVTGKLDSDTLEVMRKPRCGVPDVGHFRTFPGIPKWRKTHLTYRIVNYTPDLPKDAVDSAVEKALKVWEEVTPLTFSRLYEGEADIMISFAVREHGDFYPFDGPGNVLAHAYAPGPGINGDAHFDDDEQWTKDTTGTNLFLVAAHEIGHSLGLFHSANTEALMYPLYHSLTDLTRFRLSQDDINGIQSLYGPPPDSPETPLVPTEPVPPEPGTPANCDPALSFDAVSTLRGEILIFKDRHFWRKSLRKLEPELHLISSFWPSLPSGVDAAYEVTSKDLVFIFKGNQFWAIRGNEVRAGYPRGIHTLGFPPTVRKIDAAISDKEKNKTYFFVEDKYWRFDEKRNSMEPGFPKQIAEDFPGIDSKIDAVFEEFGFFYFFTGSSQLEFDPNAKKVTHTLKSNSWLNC
Matrix metalloproteinase-9, sequence (P14780 whole entry): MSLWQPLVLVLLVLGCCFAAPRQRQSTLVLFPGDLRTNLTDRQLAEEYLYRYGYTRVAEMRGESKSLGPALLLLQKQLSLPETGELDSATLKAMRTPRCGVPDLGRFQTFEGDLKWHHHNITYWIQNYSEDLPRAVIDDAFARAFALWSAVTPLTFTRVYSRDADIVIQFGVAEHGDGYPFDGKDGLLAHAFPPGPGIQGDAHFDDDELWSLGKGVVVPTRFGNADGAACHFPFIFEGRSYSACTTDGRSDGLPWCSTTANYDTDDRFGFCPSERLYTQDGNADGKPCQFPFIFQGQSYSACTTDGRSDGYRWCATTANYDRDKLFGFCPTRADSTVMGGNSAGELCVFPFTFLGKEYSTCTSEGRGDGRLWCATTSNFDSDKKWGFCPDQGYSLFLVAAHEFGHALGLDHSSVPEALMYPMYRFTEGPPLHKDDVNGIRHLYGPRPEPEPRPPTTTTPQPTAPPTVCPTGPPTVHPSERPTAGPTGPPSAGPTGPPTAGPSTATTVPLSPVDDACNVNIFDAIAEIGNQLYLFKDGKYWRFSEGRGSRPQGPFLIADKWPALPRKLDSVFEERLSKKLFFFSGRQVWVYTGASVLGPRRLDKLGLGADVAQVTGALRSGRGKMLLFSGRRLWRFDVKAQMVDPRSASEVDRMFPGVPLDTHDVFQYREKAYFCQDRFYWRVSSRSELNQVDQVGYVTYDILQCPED

What is called IC50 is the concentration that inhibits the measured activity by half. The low end stands for higher potency, the high end for lower potency. Regarding `[N-]=[N+]=NCc1cc(N=[N+]=[N-])cc(C(=O)Nc2ccc(-c3cc(C(=O)NCCCCCCC(=O)NO)no3)cc2)c1`, the IC50 came to 9.33 µM in assay [1], 108 µM against Interstitial collagenase and 12.1 µM against Stromelysin-1. The outcome in the assay on HepG2 [2] was inactive. In addition, the result in the assay with HepG2 [3] was Active.

As to `[N-]=[N+]=NCc1cc(Cn2cc(NC(=O)CCCCCCC(=O)NO)cn2)cc(N=[N+]=[N-])c1`, the Activity in assay [4], in assay [5] and in [6] was > 70% throughout. For the same molecule, in the assay with SH-SY5Y, the result was Active.
